In ChEMBL document CHEMBL1817572, “New, potent, selective, and short-acting peptidic V1a receptor agonists” (J Med Chem, 2011):
Numbered stars: 1 amine (or outer) side, 2 acyl side, 3 side chain; on linkers, the order of the positions; unused ones are H or OH. Bridge positions count the residues as written; N and C are the ends. Square brackets hold non-standard residues; d marks the D form. Peptide text beside a SMILES is read from it. Orn(Me) = CN(CCC[C@H](N[*:1])C(=O)[*:2])[*:3]; Ala(2-furyl) = N[C@@H](Cc1ccco1)C(=O)O; Ala(cPent) = N[C@@H](CC1CCCC1)C(=O)O; 2Thi = N[C@@H](Cc1cccs1)C(=O)O; Orn = NCCC[C@H](N)C(=O)O; Dab = NCC[C@H](N)C(=O)O

Tests used:
Vasopressin V1a receptor [1] = target: Vasopressin V1a receptor (Homo sapiens, UniProt P37288); experiment: Agonist activity at recombinant human vasopressin V1a receptor expressed in HEK293 cells by luciferase reporter gene assay; format: functional, cell-based; details: read-out: EC50
Vasopressin V1a receptor (Homo sapiens, UniProt P37288), sequence (P37288 whole entry): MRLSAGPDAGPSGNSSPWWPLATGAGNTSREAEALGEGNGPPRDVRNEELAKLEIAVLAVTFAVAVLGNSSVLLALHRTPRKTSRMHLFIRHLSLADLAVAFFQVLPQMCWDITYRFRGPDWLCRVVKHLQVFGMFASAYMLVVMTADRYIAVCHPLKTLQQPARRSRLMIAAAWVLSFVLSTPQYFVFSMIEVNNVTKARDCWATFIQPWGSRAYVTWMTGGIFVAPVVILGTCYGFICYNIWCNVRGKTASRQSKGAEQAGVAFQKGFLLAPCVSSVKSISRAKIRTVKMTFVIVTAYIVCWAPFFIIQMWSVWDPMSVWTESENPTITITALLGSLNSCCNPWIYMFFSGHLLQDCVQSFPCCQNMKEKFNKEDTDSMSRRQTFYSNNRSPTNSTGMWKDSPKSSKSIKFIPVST

Vasopressin V1b receptor = target: T1, Vasopressin V1b receptor (Homo sapiens, UniProt P47901); experiment: Agonist activity at recombinant human vasopressin V1b receptor expressed in Flp-In-293 cells by luciferase reporter gene assay; format: functional, cell-based; details: read-out: EC50
T1 sequence (P47901 whole entry): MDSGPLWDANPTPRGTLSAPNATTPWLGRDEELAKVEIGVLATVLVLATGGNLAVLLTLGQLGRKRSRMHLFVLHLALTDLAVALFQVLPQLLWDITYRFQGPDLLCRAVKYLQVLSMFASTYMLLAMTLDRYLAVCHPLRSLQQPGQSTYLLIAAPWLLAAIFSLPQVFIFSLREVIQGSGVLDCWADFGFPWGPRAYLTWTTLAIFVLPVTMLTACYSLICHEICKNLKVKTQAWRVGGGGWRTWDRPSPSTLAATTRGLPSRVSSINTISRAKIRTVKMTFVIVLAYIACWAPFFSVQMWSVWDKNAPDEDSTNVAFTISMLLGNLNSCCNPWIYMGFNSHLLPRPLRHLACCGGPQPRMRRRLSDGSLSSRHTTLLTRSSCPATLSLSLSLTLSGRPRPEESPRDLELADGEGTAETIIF
Summary of the method: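 Reporter gene assays in HEK293 cells transiently cotransfected with V1a (human or rat) or human V2 receptor vector plus NFAT-luciferase (V1a) or CRE-luciferase (V2) reporter; V1b in Flp-In-293 stably expressing receptor, OT in CHO-K1 stably expressing receptor, both transiently transfected with NFAT-luciferase. Two days post-transfection, peptides added for 5 h at 37 °C, lysis with luciferin, luminescence read.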

Vasopressin V2 receptor = Vasopressin V2 receptor (Homo sapiens, UniProt P30518); experiment: Agonist activity at recombinant human vasopressin V2 receptor expressed in HEK293 cells by luciferase reporter gene assay; format: functional, cell-based
Vasopressin V2 receptor, sequence (P30518 whole entry): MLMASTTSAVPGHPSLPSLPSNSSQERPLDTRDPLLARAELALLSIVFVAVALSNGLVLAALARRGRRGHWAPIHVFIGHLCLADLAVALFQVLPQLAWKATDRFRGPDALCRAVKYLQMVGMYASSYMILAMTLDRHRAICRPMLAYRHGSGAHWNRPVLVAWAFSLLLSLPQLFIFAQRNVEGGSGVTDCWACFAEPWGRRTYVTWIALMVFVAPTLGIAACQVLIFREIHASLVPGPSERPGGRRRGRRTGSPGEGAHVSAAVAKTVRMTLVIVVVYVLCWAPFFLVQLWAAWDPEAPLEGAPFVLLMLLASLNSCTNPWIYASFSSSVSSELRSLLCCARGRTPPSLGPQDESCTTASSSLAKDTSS

Vasopressin V1a receptor [2] = target: Vasopressin V1a receptor (Rattus norvegicus, UniProt P30560); experiment: Agonist activity at recombinant rat vasopressin V1a receptor expressed in HEK293 cells by luciferase reporter gene assay; format: functional, cell-based
Vasopressin V1a receptor (Rattus norvegicus, UniProt P30560), sequence (P30560 whole entry): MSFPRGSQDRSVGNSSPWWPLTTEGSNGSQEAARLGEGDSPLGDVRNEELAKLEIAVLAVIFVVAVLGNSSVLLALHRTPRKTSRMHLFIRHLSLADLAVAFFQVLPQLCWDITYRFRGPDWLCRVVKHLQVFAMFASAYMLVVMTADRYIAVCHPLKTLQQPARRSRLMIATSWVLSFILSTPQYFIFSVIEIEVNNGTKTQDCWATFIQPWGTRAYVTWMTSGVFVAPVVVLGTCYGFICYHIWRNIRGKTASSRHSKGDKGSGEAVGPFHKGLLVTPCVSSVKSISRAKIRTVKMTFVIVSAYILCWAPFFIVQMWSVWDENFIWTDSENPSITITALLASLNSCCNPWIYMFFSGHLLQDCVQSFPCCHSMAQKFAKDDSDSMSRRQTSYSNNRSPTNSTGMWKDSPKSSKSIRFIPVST

[3] = target: Vasopressin V1a/V2 (Homo sapiens) (UniProt P30518+P37288); experiment: Selectivity ratio of EC50 for human vasopressin V2 receptor to EC50 for human vasopressin V1a receptor
Vasopressin V1a/V2 (Homo sapiens), sequence (P30518 whole entry, looked up): as the sequence (P30518 whole entry) above
Vasopressin V1a/V2 (Homo sapiens), sequence (P37288 whole entry, looked up): as the sequence (P37288 whole entry) above

Oxytocin receptor = target: T2, Oxytocin receptor (Homo sapiens, UniProt P30559); experiment: Agonist activity at human OT receptor expressed in CHO-K1 cells by luciferase reporter gene assay; format: functional, cell-based
T2 sequence (P30559 whole entry): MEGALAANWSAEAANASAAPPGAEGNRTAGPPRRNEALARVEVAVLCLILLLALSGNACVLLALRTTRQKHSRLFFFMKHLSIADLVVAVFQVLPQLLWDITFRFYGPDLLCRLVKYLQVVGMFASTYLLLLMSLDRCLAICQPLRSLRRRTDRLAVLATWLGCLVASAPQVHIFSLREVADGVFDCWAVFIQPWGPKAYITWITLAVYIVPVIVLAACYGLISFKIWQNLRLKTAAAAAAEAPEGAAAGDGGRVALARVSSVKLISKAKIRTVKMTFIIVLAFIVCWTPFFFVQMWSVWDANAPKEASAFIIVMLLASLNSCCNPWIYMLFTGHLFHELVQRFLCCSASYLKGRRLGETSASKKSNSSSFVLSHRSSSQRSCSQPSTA

Homo sapiens [4] = organism: Homo sapiens; experiment: Selectivity ratio of EC50 for human vasopressin V1b receptor to EC50 for human vasopressin V1a receptor
Homo sapiens [5] = organism: Homo sapiens; experiment: Selectivity ratio of EC50 for human oxytocin receptor to EC50 for human vasopressin V1a receptor
[6] = target: T3, Oxytocin receptor (Homo sapiens) (UniProt P30559); experiment: Partial agonist activity at human OT receptor expressed in CHO-K1 cells by luciferase reporter gene assay; format: functional, cell-based
T3 sequence (whole entry): T2 sequence (P30559 whole entry)
Summary of the method: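 Same luciferase reporter systems (OT in stable CHO-K1, V1b in stable Flp-In-293, each with transient NFAT-luciferase; V1a in HEK293 with NFAT-luciferase, V2 in HEK293 with CRE-luciferase). Peptides added for 5 h at 37 °C two days post-transfection, luminescence read. Partial agonism means efficacy <70%.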

Structure (SMILES)	EC50 (Vasopressin V1a receptor [1])	EC50 (Vasopressin V1b receptor)	Ratio EC50 [3]	Ratio EC50 (Homo sapiens [4])	Ratio EC50 (Homo sapiens [5])	EC50 (Vasopressin V2 receptor; hek293, read-out: EC50)	EC50 (Vasopressin V2 receptor; read-out: pEC50 (converted))	EC50 (Oxytocin receptor; cho-k1, read-out: EC50)	EC50 (Oxytocin receptor; read-out: pEC50 (converted))	EC50 (Vasopressin V2 receptor; read-out: EC50)	EC50 (Vasopressin V1a receptor [2]; read-out: EC50)	EC50 (Vasopressin V1a receptor [2]; read-out: pEC50 (converted))	EC50 (Oxytocin receptor; read-out: EC50)	Efficacy [6]
N=C(N)NCCC[C@H](NC(=O)[C@@H]1CCCN1C(=O)[C@@H]1CSSC[C@H](N)C(=O)N[C@@H](Cc2ccccc2)C(=O)N[C@@H](Cc2ccccc2)C(=O)N[C@@H](CCC(N)=O)C(=O)N[C@@H](CC(N)=O)C(=O)N1)C(=O)NCC(N)=O (H-CFFQNCPRG-NH2; disulfide 1-6)	0.15 nM	16 nM								1.4 nM	0.07 nM	0.0794 nM		
CC[C@H](C)[C@@H]1NC(=O)[C@H](Cc2ccccc2)NC(=O)[C@@H](N)CSSC[C@@H](C(=O)N2CCC[C@H]2C(=O)N[C@@H](CCN)C(=O)NCC(N)=O)NC(=O)[C@H](CC(N)=O)NC(=O)[C@H](CCC(N)=O)NC1=O (H-CFIQNCP[Dab]G-NH2; disulfide 1-6)		26 nM	140	52	18					73 nM			9.1 nM	< 70%
CC[C@H](C)[C@@H]1NC(=O)[C@H](Cc2ccco2)NC(=O)[C@@H](N)CSSC[C@@H](C(=O)N2CCC[C@H]2C(=O)N[C@@H](CCN)C(=O)NCC(N)=O)NC(=O)[C@H](CC(N)=O)NC(=O)[C@H](CC(N)=O)NC1=O (H-C[Ala(2-furyl)]INNCP[Dab]G-NH2; disulfide 1-6)	14 nM	460 nM	> 710	32	55	> 10000 nM	> 10000 nM						780 nM	< 70%
CC[C@H](C)[C@@H]1NC(=O)[C@H](Cc2ccccc2)NC(=O)[C@@H](N)CSSC[C@@H](C(=O)N2CCC[C@H]2C(=O)N[C@@H](CCCN)C(=O)NCC(N)=O)NC(=O)[C@H](CC(N)=O)NC(=O)[C@H](CCC(N)=O)NC1=O (H-CFIQNCP[Orn]G-NH2; disulfide 1-6)		25 nM						> 10000 nM	> 10000 nM	155 nM	0.12 nM			
CC[C@H](C)[C@@H]1NC(=O)[C@H](CC2CCCC2)NC(=O)[C@@H](N)CSSC[C@@H](C(=O)N2CCC[C@H]2C(=O)N[C@@H](CCN)C(=O)NCC(N)=O)NC(=O)[C@H](CC(N)=O)NC(=O)[C@H](CC(N)=O)NC1=O (H-C[Ala(cPent)]INNCP[Dab]G-NH2; disulfide 1-6)	11 nM	76 nM	> 900	6.9	> 900	> 10000 nM	> 10000 nM	> 10000 nM	> 10000 nM					

The next lines start with results.

EC50 (Vasopressin V1a receptor [1])	EC50 (Vasopressin V1b receptor)	Ratio EC50 [3]	Ratio EC50 (Homo sapiens [4])	Ratio EC50 (Homo sapiens [5])	EC50 (Vasopressin V2 receptor; hek293, read-out: EC50)	EC50 (Vasopressin V2 receptor; read-out: pEC50 (converted))	EC50 (Oxytocin receptor; cho-k1, read-out: EC50)	EC50 (Oxytocin receptor; read-out: pEC50 (converted))	Structure (SMILES)	EC50 (Vasopressin V2 receptor; read-out: EC50)	EC50 (Vasopressin V1a receptor [2]; read-out: EC50)	EC50 (Vasopressin V1a receptor [2]; read-out: pEC50 (converted))	EC50 (Oxytocin receptor; read-out: EC50)	Efficacy [6]
2.4 nM	65 nM	> 4100	27	> 4100	> 10000 nM	> 10000 nM	> 10000 nM	> 10000 nM	CC[C@H](C)[C@@H]1NC(=O)[C@H](Cc2ccccc2)NC(=O)[C@@H](N)CSSC[C@@H](C(=O)N2CCC[C@H]2C(=O)N[C@@H](CCCNC)C(=O)NCC(N)=O)NC(=O)[C@H](CC(N)=O)NC(=O)[C@H](CC(N)=O)NC1=O (H-CFINNCP[Orn(Me)]G-NH2; disulfide 1-6)					
12 nM	510 nM	> 830	42	> 830	> 10000 nM	> 10000 nM	> 10000 nM	> 10000 nM	CC[C@H](C)[C@@H]1NC(=O)[C@H](Cc2cccs2)NC(=O)[C@@H](N)CSSC[C@@H](C(=O)N2CCC[C@H]2C(=O)N[C@@H](CCN)C(=O)NCC(N)=O)NC(=O)[C@H](CC(N)=O)NC(=O)[C@H](CC(N)=O)NC1=O (H-C[2Thi]INNCP[Dab]G-NH2; disulfide 1-6)					
